Converted amounts (≈) assume the structure as drawn.
Legend:
[1] = Cytotoxicity against human MRC5 cells; format: cell-based
Human betaherpesvirus 5 [2] = assay: Antiviral activity against HCMV AD169 infected in human MRC5 cells by CPE assay; format: functional, organism-based; conditions: Human betaherpesvirus 5, AD169, MRC5
Summary of the method: (§1)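 MRC-5 fibroblasts were infected with HCMV and inhibition was read as protection from virus-induced cytopathic effect. EC50 is the half-maximal effect concentration, averaged over at least duplicate experiments, each run in triplicate.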

[3] = Half life of compound in human liver microsomes; format: ADME
Cytochrome P450 3A4 = Cytochrome P450 3A4 (Homo sapiens, UniProt P08684); assay: Inhibition of CYP3A4 (unknown origin); format: ADME
Cytochrome P450 2C9 = Cytochrome P450 2C9 (Homo sapiens, UniProt P11712); assay: Inhibition of CYP2C9 (unknown origin); format: ADME
Human betaherpesvirus 5 [4] = assay: Antiviral activity against HCMV AD169 assessed as inhibition of viral infection in human MRC5 cells by RT-qPCR method; format: functional, organism-based; conditions: Human betaherpesvirus 5, AD169, MRC5
Summary of the method: (§2)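 Infected cells were treated with compound added at the same time as virus, so only a single cycle of viral replication is scored. Viral replication was read by RT-qPCR and EC50 was taken as the half-maximal effect concentration. Each value is at least the mean of duplicate experiments, each run in triplicate.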

[5] = Solubility of the compound at pH 6.8; format: physicochemical; conditions: buffer
Salmonella typhimurium = assay: Genotoxicity in Salmonella typhimurium by Ames test; format: toxicity, organism-based; conditions: salmonella enterica subsp. enterica serovar typhimurium
Liver microsome = assay: Metabolic stability in human liver microsomes assessed as compound hydrolysis in absence of NADPH
Cytochrome P450 2C8 = biological target: T1, Cytochrome P450 2C8 (Homo sapiens, UniProt P10632); assay: Inhibition of CYP2C8 (unknown origin); format: ADME
T1 sequence (P10632 whole entry): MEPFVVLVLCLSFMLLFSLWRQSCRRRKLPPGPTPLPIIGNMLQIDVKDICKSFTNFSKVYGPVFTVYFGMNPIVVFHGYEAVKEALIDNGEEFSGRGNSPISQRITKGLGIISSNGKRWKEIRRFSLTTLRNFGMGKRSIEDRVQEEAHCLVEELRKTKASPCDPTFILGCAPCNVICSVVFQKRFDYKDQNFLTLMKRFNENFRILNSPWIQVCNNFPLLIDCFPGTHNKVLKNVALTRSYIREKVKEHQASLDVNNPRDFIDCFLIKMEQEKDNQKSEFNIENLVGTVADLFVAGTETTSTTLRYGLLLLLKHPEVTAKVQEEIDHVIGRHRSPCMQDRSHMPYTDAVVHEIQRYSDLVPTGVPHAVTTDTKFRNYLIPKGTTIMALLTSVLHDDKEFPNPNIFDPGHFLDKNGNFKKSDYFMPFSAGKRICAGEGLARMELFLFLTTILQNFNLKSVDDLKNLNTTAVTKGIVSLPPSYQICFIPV

Cytochrome P450 2D6 = Cytochrome P450 2D6 (Homo sapiens, UniProt P10635); assay: Inhibition of CYP2D6 (unknown origin); format: ADME
[6] = Oral bioavailability in rat; format: ADME, organism-based; conditions: in vivo
Human betaherpesvirus 5 [7] = assay: Antiviral activity against HCMV TR assessed as inhibition of viral infection in human MRC5 cells by RT-qPCR method; format: functional, organism-based; conditions: Human betaherpesvirus 5, TR; summary of the method: as §2
[8] = Half life of compound in rat; format: ADME, organism-based; conditions: in vivo
[9] = Volume of distribution at steady state in rat; format: ADME, organism-based; conditions: in vivo, read-out: Vdss
Human betaherpesvirus 5 [10] = assay: Antiviral activity against HCMV VR1814 infected in human ARPE19 cells after 72 hrs by cell-to-cell spread assay; format: functional, organism-based; conditions: Human betaherpesvirus 5, VR1814, ARPE-19, 72 h
Summary of the method: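 ARPE-19 cells were infected and replication ran for 24 h. Medium and free virus were then removed, and Cytogam neutralizing antibody plus fresh medium were added. After 48 h, allowing one full replication cycle, compounds were added. After a further 72 h, infected nuclei were stained with fluorescent anti-IE1 antibody and clusters imaged. IC50 came from dose-response curves, averaging at least duplicate experiments run in triplicate.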

Human betaherpesvirus 5 [11] = assay: Antiviral activity against HCMV VR1814 assessed as inhibition of viral infection in human MRC5 cells by RT-qPCR method; format: functional, organism-based; conditions: Human betaherpesvirus 5, VR1814, MRC5; summary of the method: as §2
Human betaherpesvirus 5 [12] = assay: Antiviral activity against HCMV VR1814 assessed as inhibition of viral infection in human ARPE19 cells by RT-qPCR method; format: functional, organism-based; conditions: Human betaherpesvirus 5, VR1814, ARPE-19; summary of the method: as §2
Human betaherpesvirus 5 [13] = assay: Antiviral activity against HCMV TB40 assessed as inhibition of viral infection in human MRC5 cells by RT-qPCR method; format: functional, organism-based; conditions: Human betaherpesvirus 5, TB40, MRC5; summary of the method: as §2
Human betaherpesvirus 5 [14] = assay: Antiviral activity against HCMV TR infected in human MRC5 cells by CPE assay; format: functional, organism-based; conditions: Human betaherpesvirus 5, TR; summary of the method: as §1
[15] = Apparent permeability across apical to basolateral side in human Caco2 cells; format: ADME, cell-based; conditions: Caco-2

Sequence of Cytochrome P450 3A4 (P08684 whole entry): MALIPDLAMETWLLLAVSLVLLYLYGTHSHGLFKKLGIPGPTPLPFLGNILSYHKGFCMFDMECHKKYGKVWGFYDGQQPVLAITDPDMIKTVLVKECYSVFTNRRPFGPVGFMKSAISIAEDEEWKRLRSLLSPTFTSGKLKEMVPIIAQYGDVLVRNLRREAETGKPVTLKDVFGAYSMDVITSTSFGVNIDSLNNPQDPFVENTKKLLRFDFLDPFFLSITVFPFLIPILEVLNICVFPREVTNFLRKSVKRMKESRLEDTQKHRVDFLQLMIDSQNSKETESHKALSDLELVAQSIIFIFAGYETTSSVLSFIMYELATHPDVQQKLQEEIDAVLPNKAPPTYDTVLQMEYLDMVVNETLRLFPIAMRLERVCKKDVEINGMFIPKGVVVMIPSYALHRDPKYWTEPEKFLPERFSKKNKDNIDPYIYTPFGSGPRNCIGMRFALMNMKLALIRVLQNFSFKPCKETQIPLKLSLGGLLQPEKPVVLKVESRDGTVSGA
Sequence of Cytochrome P450 2C9 (P11712 whole entry): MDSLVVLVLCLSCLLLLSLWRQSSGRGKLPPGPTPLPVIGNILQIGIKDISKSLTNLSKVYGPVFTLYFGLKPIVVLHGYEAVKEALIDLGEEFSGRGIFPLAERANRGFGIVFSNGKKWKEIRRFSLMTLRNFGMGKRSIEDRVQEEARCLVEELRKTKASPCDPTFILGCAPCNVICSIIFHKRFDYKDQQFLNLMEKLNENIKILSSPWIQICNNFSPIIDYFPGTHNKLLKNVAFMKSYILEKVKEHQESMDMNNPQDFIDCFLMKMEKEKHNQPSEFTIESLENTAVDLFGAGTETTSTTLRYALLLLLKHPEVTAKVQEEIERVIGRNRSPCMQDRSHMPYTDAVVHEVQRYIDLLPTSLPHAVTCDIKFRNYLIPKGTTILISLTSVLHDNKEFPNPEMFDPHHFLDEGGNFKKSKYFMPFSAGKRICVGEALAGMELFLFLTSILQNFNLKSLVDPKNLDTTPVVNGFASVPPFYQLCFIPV
Sequence of Cytochrome P450 2D6 (P10635 whole entry): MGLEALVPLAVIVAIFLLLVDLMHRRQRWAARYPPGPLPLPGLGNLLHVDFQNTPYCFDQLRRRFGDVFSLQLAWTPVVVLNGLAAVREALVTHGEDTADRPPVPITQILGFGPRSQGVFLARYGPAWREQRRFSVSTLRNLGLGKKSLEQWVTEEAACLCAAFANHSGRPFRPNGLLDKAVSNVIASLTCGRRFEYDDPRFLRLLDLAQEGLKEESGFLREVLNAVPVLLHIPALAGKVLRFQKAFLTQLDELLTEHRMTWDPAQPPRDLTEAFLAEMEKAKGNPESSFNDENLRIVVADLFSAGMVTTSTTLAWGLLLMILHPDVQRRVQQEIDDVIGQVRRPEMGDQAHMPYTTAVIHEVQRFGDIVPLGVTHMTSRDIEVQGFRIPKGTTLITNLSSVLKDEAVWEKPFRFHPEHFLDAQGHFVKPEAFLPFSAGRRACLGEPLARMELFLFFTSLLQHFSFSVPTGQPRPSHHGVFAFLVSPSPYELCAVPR

Structure (SMILES)	CC50 [1]	EC50 (Human betaherpesvirus 5 [2])	half-life [3]	IC50 (Cytochrome P450 3A4)	IC50 (Cytochrome P450 2C9)	EC50 (Human betaherpesvirus 5 [4])	solubility [5]	Activity (Salmonella typhimurium)	Stability (Liver microsome)	further results
O=C(Nc1ccc(/N=C(\S)Nc2cc(C(F)(F)F)cc(C(F)(F)F)c2)cc1)c1csnn1	36000 nM	250 nM	1.83 h							
CC(C)CC(O)(c1cccc(C(F)(F)F)c1)c1nc(-n2ccc(NC(=O)c3cscn3)cc2=O)c[nH]1 (stereo unspecified)			0.267 h	> 30000 nM	150 nM	28 nM	< 0.1 µg/mL			
O=C(Nc1ccc2nc(NCc3cc(C(F)(F)F)cc(C(F)(F)F)c3)sc2c1)c1cscn1	> 57000 nM	430 nM						Toxic	Unstable	
O=C(Nc1ccc2nc(Cc3cc(C(F)(F)F)cc(C(F)(F)F)c3)[nH]c2c1)c1cscn1	> 57000 nM	2300 nM						Toxic	Stable	
CC(O)(c1cccc(C(F)(F)F)c1)c1nc(-n2ccc(NC(=O)c3cscn3)cc2=O)c[nH]1 (stereo unspecified)			> 2 h	> 30000 nM	3000 nM	540 nM	76 µg/mL (≈ 160 µM)			IC50 (Cytochrome P450 2C8): 4700 nM; IC50 (Cytochrome P450 2D6): 17000 nM; bioavailability [6]: 72%; EC50 (Human betaherpesvirus 5 [7]): 470 nM; half-life [8]: 1.9 h; Vd [9]: 2.5 L; EC50 (Human betaherpesvirus 5 [10]): 800 nM; EC50 (Human betaherpesvirus 5 [11]): 910 nM; EC50 (Human betaherpesvirus 5 [12]): 1700 nM; EC50 (Human betaherpesvirus 5 [13]): 250 nM
O=C(Cc1ccc(NC(=O)c2cscn2)cn1)Nc1cc(C(F)(F)F)cc(C(F)(F)F)c1	> 57000 nM	540 nM						Toxic	Stable	
CC(c1cccc(C(F)(F)F)c1)n1cnc(-n2ccc(NC(=O)c3cscn3)cc2=O)c1 (stereo unspecified)					2100 nM	2400 nM	< 0.1 µg/mL			IC50 (Cytochrome P450 2C8): 1700 nM
COc1cccc(C(=O)Nc2ccc(NC(=O)c3ccco3)cc2)c1	> 82000 nM	4000 nM	0.2 h	> 30000 nM		2500 nM	1.9 µg/mL (≈ 5.65 µM)			EC50 (Human betaherpesvirus 5 [14]): 8200 nM; IC50 (Cytochrome P450 2D6): > 30000 nM; Papp A→B [15]: 11 ×10⁻⁶ cm/s
O=C(Nc1ccc(NC(=O)c2ccco2)cc1)c1cccnc1	> 57000 nM	38000 nM								
COc1cccc(C(=O)Nc2ccc(NC(=O)c3ccco3)cc2)c1F	> 57000 nM	8000 nM								
O=C(Nc1ccc(-c2c[nH]c(-c3cc(C(F)(F)F)cc(C(F)(F)F)c3)n2)cc1)c1cscn1	7800 nM	130 nM						Toxic	Unstable	
COc1cccc(C(=O)Nc2ccc(NC(=O)c3cscn3)cc2)c1	> 57000 nM	640 nM	0.367 h							
O=C(Cc1ccc(NC(=O)c2cscn2)cc1)Nc1cc(C(F)(F)F)cc(C(F)(F)F)c1	36000 nM	130 nM						Toxic	Unstable	
COc1cccc(C(=O)Nc2ccc(NC(=O)c3csnn3)cc2)c1	> 57000 nM	3000 nM	0.567 h							
Cc1ccc(C(C)(O)c2nc(-n3ccc(NC(=O)c4cscn4)cc3=O)c[nH]2)cc1 (stereo unspecified)			1.2 h	> 30000 nM	14000 nM	1900 nM	16 µg/mL (≈ 38 µM)			IC50 (Cytochrome P450 2C8): 18000 nM
O=C(Cc1ccc(NC(=O)c2cscn2)nc1)Nc1cc(C(F)(F)F)cc(C(F)(F)F)c1	> 57000 nM	440 nM						Toxic	Stable	
O=C(Nc1ccc(NC(=O)c2ccco2)cc1)c1cccc(Cl)c1	> 57000 nM	1100 nM	0.233 h							
O=C(Nc1ccc(NC(=O)c2ccco2)cc1)c1ccc(Cl)c(C(F)(F)F)c1	> 57000 nM	340 nM	0.233 h							
O=C(Cc1cc(C(F)(F)F)cc(C(F)(F)F)c1)Nc1ccc(NC(=O)c2cscn2)cc1	> 57000 nM	220 nM	1.57 h					Toxic	Unstable	
O=C(Cn1ccc(NC(=O)c2cscn2)cc1=O)Nc1cc(C(F)(F)F)cc(C(F)(F)F)c1	28000 nM	440 nM						Non-toxic	Stable	
O=C(Nc1ccn(-c2c[nH]c(C(O)c3cccc(C(F)(F)F)c3)n2)c(=O)c1)c1cscn1 (stereo unspecified)			> 2 h	> 30000 nM	7300 nM	470 nM				IC50 (Cytochrome P450 2C8): 4300 nM
O=C(Nc1ccn(-c2cn(Cc3cccc(C(F)(F)F)c3)cn2)c(=O)c1)c1cscn1			> 2 h	1900 nM	2100 nM	> 5800 nM	< 0.16 µg/mL			
O=C(Cc1cc(C(F)(F)F)cc(C(F)(F)F)c1)Nc1ccc2nc(NC(=O)c3cscn3)sc2c1	> 57000 nM	250 nM						Toxic	Stable	
CC(C)OC(c1cccc(C(F)(F)F)c1)c1nc(-n2ccc(NC(=O)c3cscn3)cc2=O)c[nH]1 (stereo unspecified)			> 2 h	> 30000 nM	1400 nM	110 nM	< 0.1 µg/mL			IC50 (Cytochrome P450 2C8): 180 nM
COc1cccc(C(=O)Nc2ccc(NC(=O)c3cncnc3)cc2)c1	> 57000 nM	> 57000 nM								
CC(c1cccc(C(F)(F)F)c1)c1nc(-n2ccc(NC(=O)c3cscn3)cc2=O)c[nH]1 (stereo unspecified)			> 2 h	> 30000 nM	31 nM	150 nM	< 0.1 µg/mL			
COc1cccc(C(=O)Nc2ccc(NC(=O)c3cocn3)cc2)c1	> 57000 nM	4400 nM	1.63 h							
Cc1cccc(C(C)(O)c2nc(-n3ccc(NC(=O)c4cscn4)cc3=O)c[nH]2)c1 (stereo unspecified)				> 30000 nM	13000 nM	3600 nM	63 µg/mL (≈ 149 µM)			IC50 (Cytochrome P450 2C8): 21000 nM

Reference: ChEMBL document CHEMBL3808290, “Discovery of Potent, Orally Bioavailable Inhibitors of Human Cytomegalovirus” (ACS Med Chem Lett, 2016)
